According to ChEMBL document CHEMBL1926614, “Substituted thiazoles V. synthesis and antitumor activity of novel thiazolo[2,3-b]quinazoline and pyrido[4,3-d]thiazolo[3,2-a]pyrimidine analogues” (2012):

Assays:
Format in all cases: functional
[1] = system: HCT-15; experiment: Growth inhibition of human HCT15 cells at 10 uM after 48 hrs by coulter counting; details: HCT-15, 48 h, read-out: GI
Outline: (§1)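 Single-dose primary screen across the full NCI 60-cell-line panel. Stocks were made in DMSO and diluted in PBS to a final DMSO below 1%. Cultures at 6 × 10⁴ cells/ml were run in duplicate wells alongside PBS/DMSO vehicle controls at 37 °C in humidified 5% CO₂. Data were expressed as percent growth of treated cells.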

[2] = system: UACC-257; experiment: Growth inhibition of human UACC257 cells at 10 uM after 48 hrs by coulter counting; details: UACC-257, 48 h, read-out: GI
Outline: (§2)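 Single-dose screen in the NCI 60 human tumor cell line panel (nine subpanels). Compounds dissolved in DMSO and diluted in phosphate buffered saline, keeping final DMSO below 1%. Added in duplicate wells to cells at 6 × 10⁴ cells/ml. Controls held PBS and DMSO at matching dilutions. Incubated at 37 °C, humidified, 5% CO₂. Reported as percent growth of treated cells.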

[3] = system: UACC-62; experiment: Growth inhibition of human UACC62 cells at 10 uM after 48 hrs by coulter counting; details: UACC-62, 48 h, read-out: GI; outline: as §2
[4] = system: CCRF-CEM; experiment: Growth inhibition of human CCRF-CEM cells at 10 uM after 48 hrs by coulter counting; details: read-out: GI; outline: as §1
[5] = system: HL-60(TB); experiment: Growth inhibition of human HL-60(TB) cells at 10 uM after 48 hrs by coulter counting; details: HL-60, 48 h, read-out: GI
Outline: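 Test compound was dissolved in DMSO and diluted in phosphate-buffered saline to a final DMSO level below 1%. Dilutions were plated in duplicate with cell culture at 6 × 10⁴ cells/ml. Vehicle controls held PBS and DMSO at matching dilutions. Incubation was at 37 °C, humidified, under 5% CO₂. Data were reported as percent growth of treated cells.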

[6] = system: K562; experiment: Growth inhibition of human K562 cells at 10 uM after 48 hrs by coulter counting; details: K562, 48 h, read-out: GI; outline: as §1
[7] = system: MOLT-4; experiment: Growth inhibition of human MOLT4 cells at 10 uM after 48 hrs by coulter counting; details: MOLT-4, 48 h, read-out: GI; outline: as §1
[8] = system: RPMI-8226; experiment: Growth inhibition of human RPMI8226 cells at 10 uM after 48 hrs by coulter counting; details: RPMI-8226, 48 h, read-out: GI; outline: as §1
[9] = system: A549; experiment: Growth inhibition of human A549 cells at 10 uM after 48 hrs by coulter counting; details: A549, 48 h, read-out: GI; outline: as §1
[10] = system: EKVX; experiment: Growth inhibition of human EKVX cells at 10 uM after 48 hrs by coulter counting; details: read-out: GI; outline: as §1
[11] = system: HOP-62; experiment: Growth inhibition of human HOP62 cells at 10 uM after 48 hrs by coulter counting; details: HOP-62, 48 h, read-out: GI; outline: as §1
[12] = system: NCI-H226; experiment: Growth inhibition of human NCI-H226 cells at 10 uM after 48 hrs by coulter counting; details: NCI-H226, 48 h, read-out: GI; outline: as §1
[13] = system: NCI-H23; experiment: Growth inhibition of human NCI-H23 cells at 10 uM after 48 hrs by coulter counting; details: NCI-H23, 48 h, read-out: GI; outline: as §1
[14] = Growth inhibition of human NCI-322M cells at 10 uM after 48 hrs by coulter counting; details: read-out: GI; outline: as §1
[15] = system: NCI-H460; experiment: Growth inhibition of human NCI-H460 cells at 10 uM after 48 hrs by coulter counting; details: NCI-H460, 48 h, read-out: GI; outline: as §1
[16] = system: NCI-H522; experiment: Growth inhibition of human NCI-H522 cells at 10 uM after 48 hrs by coulter counting; details: NCI-H522, 48 h, read-out: GI; outline: as §1
[17] = system: HCT-116; experiment: Growth inhibition of human HCT116 cells at 10 uM after 48 hrs by coulter counting; details: HCT-116, 48 h, read-out: GI; outline: as §1
[18] = system: HT-29; experiment: Growth inhibition of human HT-29 cells at 10 uM after 48 hrs by coulter counting; details: HT-29, 48 h, read-out: GI; outline: as §1
[19] = system: KM12; experiment: Growth inhibition of human KM12 cells at 10 uM after 48 hrs by coulter counting; details: KM12, 48 h, read-out: GI; outline: as §1
[20] = system: SF-268; experiment: Growth inhibition of human SF268 cells at 10 uM after 48 hrs by coulter counting; details: SF-268, 48 h, read-out: GI; outline: as §1
[21] = system: SF-295; experiment: Growth inhibition of human SF295 cells at 10 uM after 48 hrs by coulter counting; details: SF-295, 48 h, read-out: GI; outline: as §1
[22] = system: SNB-19; experiment: Growth inhibition of human SNB19 cells at 10 uM after 48 hrs by coulter counting; details: SNB-19, 48 h, read-out: GI; outline: as §1
[23] = system: SNB-75; experiment: Growth inhibition of human SNB75 cells at 10 uM after 48 hrs by coulter counting; details: SNB-75, 48 h, read-out: GI; outline: as §1
[24] = system: U-251; experiment: Growth inhibition of human U251 cells at 10 uM after 48 hrs by coulter counting; details: U-251, 48 h, read-out: GI; outline: as §2
[25] = system: LOX IMVI; experiment: Growth inhibition of human LOXIMVI cells at 10 uM after 48 hrs by coulter counting; details: read-out: GI; outline: as §1
[26] = system: M14; experiment: Growth inhibition of human M14 cells at 10 uM after 48 hrs by coulter counting; details: M14, 48 h, read-out: GI; outline: as §1
[27] = system: MDA-MB-435; experiment: Growth inhibition of human MDA-MB-435 cells at 10 uM after 48 hrs by coulter counting; details: MDA-MB-435, 48 h, read-out: GI; outline: as §1
[28] = system: SK-MEL-2; experiment: Growth inhibition of human SK-MEL-2 cells at 10 uM after 48 hrs by coulter counting; details: SK-MEL-2, 48 h, read-out: GI; outline: as §1
[29] = system: SK-MEL-28; experiment: Growth inhibition of human SK-MEL-28 cells at 10 uM after 48 hrs by coulter counting; details: SK-MEL-28, 48 h, read-out: GI; outline: as §1
[30] = system: SK-MEL-5; experiment: Growth inhibition of human SK-MEL-5 cells at 10 uM after 48 hrs by coulter counting; details: SK-MEL-5, 48 h, read-out: GI; outline: as §1
[31] = system: NCI/ADR-RES; experiment: Growth inhibition of human NCI/ADR-RES cells at 10 uM after 48 hrs by coulter counting; details: read-out: GI; outline: as §1
[32] = system: A498; experiment: Growth inhibition of human A498 cells at 10 uM after 48 hrs by coulter counting; details: A498, 48 h, read-out: GI; outline: as §1
[33] = system: ACHN; experiment: Growth inhibition of human ACHN cells at 10 uM after 48 hrs by coulter counting; details: read-out: GI; outline: as §1
[34] = system: CAKI-1; experiment: Growth inhibition of human Caki1 cells at 10 uM after 48 hrs by coulter counting; details: CAKI-1, 48 h, read-out: GI; outline: as §1
[35] = system: UO-31; experiment: Growth inhibition of human UO31 cells at 10 uM after 48 hrs by coulter counting; details: UO-31, 48 h, read-out: GI; outline: as §2
[36] = system: DU-145; experiment: Growth inhibition of human DU145 cells at 10 uM after 48 hrs by coulter counting; details: DU-145, 48 h, read-out: GI; outline: as §1
[37] = system: MCF7; experiment: Growth inhibition of human MCF7 cells at 10 uM after 48 hrs by coulter counting; details: MCF7, 48 h, read-out: GI; outline: as §1
[38] = system: BT-549; experiment: Growth inhibition of human BT549 cells at 10 uM after 48 hrs by coulter counting; details: BT-549, 48 h, read-out: GI; outline: as §1
[39] = system: T47D; experiment: Growth inhibition of human T47D cells at 10 uM after 48 hrs by coulter counting; details: read-out: GI; outline: as §2
[40] = system: OVCAR-8; experiment: Growth inhibition of human OVCAR8 cells at 10 uM after 48 hrs by coulter counting; details: OVCAR-8, 48 h, read-out: GI; outline: as §1
[41] = system: 786-0; experiment: Growth inhibition of human 786-0 cells at 10 uM after 48 hrs by coulter counting; details: 786-0, 48 h, read-out: GI; outline: as §1
[42] = system: SN12C; experiment: Growth inhibition of human SN12C cells at 10 uM after 48 hrs by coulter counting; details: read-out: GI; outline: as §1
[43] = system: TK-10; experiment: Growth inhibition of human TK10 cells at 10 uM after 48 hrs by coulter counting; details: TK-10, 48 h, read-out: GI; outline: as §2

Which results are given for CCN1CC2=C(N=C3SC=C(C)N3C2c2cccs2)/C(=C/c2cccs2)C1 (stereo not drawn)?
inhibition of growth at 10 µM [1]: > 10%; inhibition of growth at 10 µM [2]: > 10%; inhibition of growth at 10 µM [3]: > 10%; inhibition of growth at 10 µM [4]: > 10%; inhibition of growth at 10 µM [5]: > 10%; inhibition of growth at 10 µM [6]: > 10%; inhibition of growth at 10 µM [7]: > 10%; inhibition of growth at 10 µM [8]: > 10%; inhibition of growth at 10 µM [9]: > 10%; inhibition of growth at 10 µM [10]: 17.7%; inhibition of growth at 10 µM [11]: > 10%; inhibition of growth at 10 µM [12]: > 10%; inhibition of growth at 10 µM [13]: > 10%; inhibition of growth at 10 µM [14]: > 10%; inhibition of growth at 10 µM [15]: > 10%; inhibition of growth at 10 µM [16]: > 10%; inhibition of growth at 10 µM [17]: > 10%; inhibition of growth at 10 µM [18]: > 10%; inhibition of growth at 10 µM [19]: > 10%; inhibition of growth at 10 µM [20]: > 10%; inhibition of growth at 10 µM [21]: > 10%; inhibition of growth at 10 µM [22]: > 10%; inhibition of growth at 10 µM [23]: 13.6%; inhibition of growth at 10 µM [24]: > 10%; inhibition of growth at 10 µM [25]: > 10%; inhibition of growth at 10 µM [26]: > 10%; inhibition of growth at 10 µM [27]: > 10%; inhibition of growth at 10 µM [28]: > 10%; inhibition of growth at 10 µM [29]: > 10%; inhibition of growth at 10 µM [30]: > 10%; inhibition of growth at 10 µM [31]: > 10%; inhibition of growth at 10 µM [32]: > 10%; inhibition of growth at 10 µM [33]: > 10%; inhibition of growth at 10 µM [34]: > 10%; inhibition of growth at 10 µM [35]: 21.8%; inhibition of growth at 10 µM [36]: > 10%; inhibition of growth at 10 µM [37]: > 10%; inhibition of growth at 10 µM [38]: > 10%; inhibition of growth at 10 µM [39]: > 10%; inhibition of growth at 10 µM [40]: > 10%; inhibition of growth at 10 µM [41]: > 10%; inhibition of growth at 10 µM [42]: > 10%; inhibition of growth at 10 µM [43]: > 10%
